Test results taken from ChEMBL document CHEMBL1158343, “Synthesis, antimicrobial and antiviral evaluation of substituted imidazole derivatives” (Eur J Med Chem, 2009).
In brackets after ≈: the same amount, converted by molar mass.

Key:
Aspergillus niger = assay: Antimicrobial activity against Aspergillus niger after 7 days by tube dilution method; format: functional; settings: 168 h
Summary of the method: (§1)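 Tube dilution in DMSO (stock 100 mg/ml) with serial dilutions; incubation 37 °C for 48 h for C. albicans (other organisms' times truncated in text). MIC read as lowest concentration inhibiting visible growth. Norfloxacin (bacteria) and fluconazole (fungi) as reference drugs.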

Staphylococcus aureus = assay: Antimicrobial activity against Staphylococcus aureus after 24 hrs by tube dilution method; format: functional; summary of the method: as §1
Bacillus subtilis = assay: Antimicrobial activity against Bacillus subtilis after 24 hrs by tube dilution method; format: functional; summary of the method: as §1
Escherichia coli = assay: Antimicrobial activity against Escherichia coli after 24 hrs by tube dilution method; format: functional; summary of the method: as §1
Candida albicans = assay: Antimicrobial activity against Candida albicans after 48 hrs by tube dilution method; format: functional; summary of the method: as §1
[1] = Cytotoxicity against african green monkey Vero cells assessed as alteration in cell morphology; format: cell-based; settings: chlorocebus sabaeus
Summary of the method: (§2)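 Uninfected cell cultures tested in parallel with the CPE-reduction antiviral assay; cells grown to confluency, then serial compound dilutions added and incubated at 37 °C (3 days in the parallel antiviral set-up). Read-out is microscopic examination of morphology; value is the minimum cytotoxic concentration, the lowest causing a microscopically detectable alteration of normal cell morphology.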

Human alphaherpesvirus 1 [2] = assay: Antiviral activity against thymidine kinase-deficient acyclovir-resistant HSV1 KOS infected in human HEL cells assessed as reduction in virus-induced cytopathogenicity after 3 days; format: functional, organism-based; settings: Human alphaherpesvirus 1, KOS, 72 h
[3] = test system: Respiratory syncytial virus; assay: Antiviral activity against RSV infected in human HeLa cells assessed as reduction in virus-induced cytopathogenicity after 3 days; format: functional, organism-based; settings: 72 h
Coxsackievirus B4 [4] = assay: Antiviral activity against Coxsackievirus B4 infected in african green monkey Vero cells assessed as reduction in virus-induced cytopathogenicity after 3 days; format: functional, organism-based; settings: Enterovirus B, 72 h
[5] = Cytotoxicity against human HeLa cells assessed as alteration in cell morphology; format: cell-based; summary of the method: as §2
Human alphaherpesvirus 2 = assay: Antiviral activity against HSV2 G infected in human HEL cells assessed as reduction in virus-induced cytopathogenicity after 3 days; format: functional, organism-based; settings: Human alphaherpesvirus 2, strain G, 72 h
[6] = test system: Vesicular stomatitis virus; assay: Antiviral activity against VSV infected in human HEL cells assessed as reduction in virus-induced cytopathogenicity after 3 days; format: functional, organism-based; settings: 72 h
[7] = Cytotoxicity against human HEL cells assessed as alteration in cell morphology; format: cell-based; summary of the method: as §2
Punta Toro virus = assay: Antiviral activity against Punta Toro virus infected in african green monkey Vero cells assessed as reduction in virus-induced cytopathogenicity after 3 days; format: functional, organism-based; settings: 72 h
[8] = test system: Mammalian orthoreovirus 1; assay: Antiviral activity against Reovirus 1 infected in african green monkey Vero cells assessed as reduction in virus-induced cytopathogenicity after 3 days; format: functional, organism-based; settings: Mammalian orthoreovirus 1, Vero, 72 h
Human respirovirus 3 = assay: Antiviral activity against Parainfluenza-3 virus infected in african green monkey Vero cells assessed as reduction in virus-induced cytopathogenicity after 3 days; format: functional, organism-based; settings: Human respirovirus 3, Vero, 72 h
Sindbis virus = assay: Antiviral activity against Sindbis virus infected in african green monkey Vero cells assessed as reduction in virus-induced cytopathogenicity after 3 days; format: functional, organism-based; settings: 72 h
Coxsackievirus B4 [9] = assay: Antiviral activity against Coxsackievirus B4 infected in human HeLa cells assessed as reduction in virus-induced cytopathogenicity after 3 days; format: functional, organism-based; settings: Enterovirus B, 72 h
[10] = test system: Vesicular stomatitis virus; assay: Antiviral activity against VSV infected in human HeLa cells assessed as reduction in virus-induced cytopathogenicity after 3 days; format: functional, organism-based; settings: 72 h
Human alphaherpesvirus 1 [11] = assay: Antiviral activity against HSV1 KOS infected in human HEL cells assessed as reduction in virus-induced cytopathogenicity after 3 days; format: functional, organism-based; settings: Human alphaherpesvirus 1, KOS, 72 h

Compound | MFC (Aspergillus niger) | MIC (Aspergillus niger) | MBC (Staphylococcus aureus) | MIC (Staphylococcus aureus) | MBC (Bacillus subtilis) | MIC (Bacillus subtilis) | MBC (Escherichia coli) | MIC (Escherichia coli) | MFC (Candida albicans) | MIC (Candida albicans) | EC50 (Human alphaherpesvirus 1 [2]) | EC50 (Human alphaherpesvirus 2) | EC50 [6] | MCC [7] | EC50 (Human alphaherpesvirus 1 [11]) | other results
Clc1ccccc1-c1ncc[nH]1 | 280 µM (≈ 50 µg/mL) | 35 µM (≈ 6.25 µg/mL) | 561 µM (≈ 100 µg/mL) | 35 µM (≈ 6.25 µg/mL) | 561 µM (≈ 100 µg/mL) | 702 µM (≈ 125 µg/mL) | 561 µM (≈ 100 µg/mL) | 702 µM (≈ 125 µg/mL) | 561 µM (≈ 100 µg/mL) | 702 µM (≈ 125 µg/mL) |  |  |  |  |  | 
O=[N+]([O-])c1ccc(-c2ncc[nH]2)cc1 | 264 µM (≈ 49.9 µg/mL) | 33 µM (≈ 6.24 µg/mL) | 33 µM (≈ 6.24 µg/mL) | 4 µM (≈ 0.757 µg/mL) | 132 µM (≈ 25 µg/mL) | 16 µM (≈ 3.03 µg/mL) | 33 µM (≈ 6.24 µg/mL) | 4 µM (≈ 0.757 µg/mL) | 264 µM (≈ 49.9 µg/mL) | 33 µM (≈ 6.24 µg/mL) |  |  |  |  |  | 
O=C(c1ccc([N+](=O)[O-])cc1)n1ccnc1-c1cccc([N+](=O)[O-])c1 | 73 µM (≈ 24.7 µg/mL) | 9 µM (≈ 3.04 µg/mL) | 147 µM (≈ 49.7 µg/mL) | 18 µM (≈ 6.09 µg/mL) | 295 µM (≈ 99.8 µg/mL) | 36 µM (≈ 12.2 µg/mL) | 36 µM (≈ 12.2 µg/mL) | 9 µM (≈ 3.04 µg/mL) | 295 µM (≈ 99.8 µg/mL) | 18 µM (≈ 6.09 µg/mL) | > 100 µg/mL | > 100 µg/mL | > 100 µg/mL | > 100 µg/mL | > 100 µg/mL | MCC [1]: > 100 µg/mL; EC50 [3]: > 100 µg/mL; EC50 (Coxsackievirus B4 [4]): > 100 µg/mL; MCC [5]: > 100 µg/mL; EC50 (Punta Toro virus): 100 µg/mL (≈ 296 µM); EC50 [8]: > 100 µg/mL; EC50 (Human respirovirus 3): > 100 µg/mL; EC50 (Sindbis virus): > 100 µg/mL; EC50 (Coxsackievirus B4 [9]): > 100 µg/mL; EC50 [10]: > 100 µg/mL
COc1ccc(-c2ncc[nH]2)cc1 | 526 µM (≈ 91.6 µg/mL) | 65 µM (≈ 11.3 µg/mL) | 32 µM (≈ 5.57 µg/mL) | 4 µM (≈ 0.697 µg/mL) | 32 µM (≈ 5.57 µg/mL) | 4 µM (≈ 0.697 µg/mL) | 263 µM (≈ 45.8 µg/mL) | 32 µM (≈ 5.57 µg/mL) | 526 µM (≈ 91.6 µg/mL) | 65 µM (≈ 11.3 µg/mL) |  |  |  |  |  | 
c1ccc(-c2ncc[nH]2)cc1 [2-PHENYLIMIDAZOLE] | 694 µM (≈ 100 µg/mL) | 86 µM (≈ 12.4 µg/mL) | 43 µM (≈ 6.2 µg/mL) | 5 µM (≈ 0.721 µg/mL) | 43 µM (≈ 6.2 µg/mL) | 5 µM (≈ 0.721 µg/mL) | 43 µM (≈ 6.2 µg/mL) | 5 µM (≈ 0.721 µg/mL) | 347 µM (≈ 50 µg/mL) | 43 µM (≈ 6.2 µg/mL) |  |  |  |  |  | 
Nc1ncnc2c1ncn2C[C@H](O)CO [(S)-DHPA] |  |  |  |  |  |  |  |  |  |  |  |  |  |  |  | MCC [1]: > 250 µg/mL; EC50 [3]: > 250 µg/mL; EC50 (Coxsackievirus B4 [4]): > 250 µg/mL; MCC [5]: > 250 µg/mL; EC50 (Punta Toro virus): > 250 µg/mL; EC50 [8]: > 250 µg/mL; EC50 (Human respirovirus 3): > 250 µg/mL; EC50 (Sindbis virus): > 250 µg/mL; EC50 (Coxsackievirus B4 [9]): > 250 µg/mL; EC50 [10]: > 250 µg/mL
O=c1[nH]c(=O)n([C@H]2C[C@H](O)[C@@H](CO)O2)cc1/C=C/Br [BRIVUDINE] |  |  |  |  |  |  |  |  |  |  | 96 µg/mL (≈ 288 µM) | 29 µg/mL (≈ 87.1 µM) | > 250 µg/mL | > 250 µg/mL | 0.04 µg/mL (≈ 0.12 µM) | 
Nc1ccn(C[C@@H](CO)OCP(=O)(O)O)c(=O)n1.O.O [CIDOFOVIR] |  |  |  |  |  |  |  |  |  |  | 2 µg/mL | 2 µg/mL | > 250 µg/mL | > 250 µg/mL |  | 
OC(Cn1cncn1)(Cn1cncn1)c1ccc(F)cc1F [FLUCONAZOLE] | 40 µM (≈ 12.3 µg/mL) | 1 µM (≈ 0.306 µg/mL) |  |  |  |  |  |  | 40 µM (≈ 12.3 µg/mL) | 1 µM (≈ 0.306 µg/mL) |  |  |  |  |  | 
Nc1nc2c(ncn2COC(CO)CO)c(=O)[nH]1 [GANCICLOVIR] |  |  |  |  |  |  |  |  |  |  | 1 µg/mL (≈ 3.92 µM) | 0.06 µg/mL (≈ 0.235 µM) | > 100 µg/mL | > 100 µg/mL | 0.06 µg/mL (≈ 0.235 µM) | 
CCn1cc(C(=O)O)c(=O)c2cc(F)c(N3CCNCC3)cc21 [NORFLOXACIN] |  |  | 19 µM (≈ 6.07 µg/mL) | 2 µM (≈ 0.639 µg/mL) | 19 µM (≈ 6.07 µg/mL) | 2 µM (≈ 0.639 µg/mL) | 19 µM (≈ 6.07 µg/mL) | 2 µM (≈ 0.639 µg/mL) |  |  |  |  |  |  |  | 
NC(=O)c1ncn([C@@H]2O[C@H](CO)[C@@H](O)[C@H]2O)n1 [RIBAVIRIN] |  |  |  |  |  |  |  |  |  |  | > 250 µg/mL | > 250 µg/mL |  | > 250 µg/mL | > 250 µg/mL | MCC [1]: > 250 µg/mL; EC50 (Coxsackievirus B4 [4]): > 250 µg/mL; MCC [5]: > 250 µg/mL; EC50 [8]: > 250 µg/mL; EC50 (Sindbis virus): > 250 µg/mL
